Measurements published in PubChem BioAssay AID540305 (Sanford-Burnham Center for Chemical Genomics, 2011).
Activity calls are given as the source filed them.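 How the source made its calls: active means mean EC50 at or below 20 µM; inactive means the rest.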

Each compound was assayed against CHO-XBP1 luciferase reporter, IRE1-XBP1 activation, luminescence (assay: XBP1 luciferase reporter activation – CHO-XBP1 cells, luminescence, counter-screen for UPR apoptotic arm activator project, SAR follow-up (AID 540305)).
Outline: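 Test system: CHO cells with IRE1-XBP1 luciferase reporter | Amount: 1000 cells/well | Buffer or medium: F12 medium with 10% fetal bovine serum | Doses: Compound dose-response series, final DMSO at most 1% | Times: Overnight plating, 6 h compound treatment at 37 °C | Technique: Steady-Glo luminescence | Control set: 10 µg/mL tunicamycin versus DMSO only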

EC50	Compound
> 80 µM (inactive)	O=C(Nc1ccc(S(=O)(=O)c2ccccc2)cc1)c1ccc([N+](=O)[O-])o1
> 80 µM (inactive)	O=C(Nc1nc2ccccc2s1)c1cccnc1
> 80 µM (inactive)	O=C(Nc1ccc(S(=O)(=O)C2CCCCC2)cc1)c1ccc([N+](=O)[O-])o1
> 80 µM (inactive)	Cc1ccc(C(=O)Nc2ccc(S(=O)(=O)N3CCOCC3)cc2)o1
> 80 µM (inactive)	O=C(Nc1ccc(S(=O)(=O)N2CCCCC2)cc1)c1ccc([N+](=O)[O-])o1
> 80 µM (inactive)	O=C(Nc1cccc(S(=O)(=O)N2CCOCC2)c1)c1ccco1
> 80 µM (inactive)	O=C(Nc1ccc(S(=O)(=O)N2CCOCC2)cc1)c1ccccc1
> 80 µM (inactive)	O=C(Nc1nc2c(Cl)cc(Cl)cc2s1)c1ccccn1
> 80 µM (inactive)	O=C(Nc1nc2c(F)cccc2s1)c1ccccn1
> 80 µM (inactive)	Fc1cc(F)c2nc(NCc3ccccn3)sc2c1
> 80 µM (inactive)	O=C(Nc1ccc(S(=O)(=O)N2CCOCC2)cc1)c1ccc(Br)o1
> 80 µM (inactive)	CC1CN(S(=O)(=O)c2ccc(NC(=O)c3ccco3)cc2)CC(C)O1 (stereo unspecified)
> 80 µM (inactive)	O=C(Nc1nc2ccccc2s1)c1ccccn1
> 80 µM (inactive)	O=C(Nc1nc2ccc(F)cc2s1)c1ccccn1
> 80 µM (inactive)	CC1CCN(S(=O)(=O)c2ccc(NC(=O)c3ccc([N+](=O)[O-])o3)cc2)CC1
> 80 µM (inactive)	O=C(Nc1nc2c(F)cc(F)cc2s1)c1ccccn1

EC50	Compound
> 80 µM (inactive)	O=C(Nc1ccc(S(=O)(=O)N2CCOCC2)cc1)c1ccc([N+](=O)[O-])s1
> 80 µM (inactive)	O=C(Nc1ccc(S(=O)(=O)N2CCOCC2)cc1)c1ccc([N+](=O)[O-])cc1
> 80 µM (inactive)	O=C(Nc1ccc(S(=O)(=O)N2CCCC2)cc1)c1ccc([N+](=O)[O-])o1
> 80 µM (inactive)	O=C(Nc1nc2c(F)cc(F)cc2s1)c1ccncc1
> 80 µM (inactive)	Cc1cc(C)c2nc(NC(=O)c3ccccn3)sc2c1
> 80 µM (inactive)	O=C(Nc1ccc(S(=O)(=O)N2CCOCC2)cc1)c1ccco1
> 80 µM (inactive)	O=C(Nc1nc2c(F)cc(F)cc2s1)c1cccnc1
> 80 µM (inactive)	O=C(Nc1ccc(S(=O)(=O)N2CCNCC2)cc1)c1ccc([N+](=O)[O-])o1
> 80 µM (inactive)	O=C(Nc1ccc(C(=O)N2CCOCC2)cc1)c1ccco1
> 80 µM (inactive)	O=C(Nc1ccc(S(=O)(=O)N2CCOCC2)cc1)c1cccs1
> 80 µM (inactive)	CC1(C)CCN(S(=O)(=O)c2ccc(NC(=O)c3ccc([N+](=O)[O-])o3)cc2)CC1
> 80 µM (inactive)	O=C(Nc1nc2ccccc2s1)c1ccncc1
> 80 µM (inactive)	O=C(Nc1ccc(S(=O)(=O)N2CCC(O)CC2)cc1)c1ccc([N+](=O)[O-])o1
> 80 µM (inactive)	O=C(Nc1nc2c(F)cc(F)cc2s1)c1ccccc1
> 80 µM (inactive)	O=C(Nc1ccc(S(=O)(=O)N2CCOCC2)cc1)c1ccc([N+](=O)[O-])o1
